“Also recorded” adds a separate entry of the source. Read-outs that look alike come from different tables or passages of the source.
What was measured:
[1] = Size-exclusion FPLC retention of nitrophorins, mutants and ligand complexes; type: physicochemical, Rhodnius prolixus; settings: for dimer formation: under any conditions / at any pH
Summary of the method: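 Analytical run on Superdex75 at 4 °C in 100 mM sodium acetate, NaCl added to 220 mM total ionic strength. Protein at 1 mM was run at pH 5.0, 5.25, 5.5 and 5.75. Separately, protein from 1 to 0.025 mM was run at pH 5.0. Elution position compared with molecular weight standards.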

[2] = type: physicochemical, Rhodnius prolixus; settings: pH 7.3; 0.88 mM; NO bound
Summary of the method: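 Recombinant nitrophorin refolded from inclusion bodies, reconstituted with excess hemin at pH 7.5, then purified by size-exclusion at pH 5.0. ¹H{¹⁵N} HSQC spectra recorded across pH: 0.2 mM protein at pH 5.0, 5.5 and 6.0; 0.8 mM at pH 6.5. pH 6.5 peaks assigned from pH 7.3 assignments, following cross-peaks through intermediate spectra. NO-bound sample run at 3.7 mM and after dilution to 0.88 mM.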

[3] = Stopped-flow kinetics of release of NO from the nitrophorins; type: binding, Rhodnius prolixus; settings: 5–10 μM in 100 mM sodium phosphate buffer
Summary of the method: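 Stopped-flow measurement of NO release from NO-bound nitrophorins with native or M0-bearing N-termini. Dissociation Kd obtained at pH 5.0 and 7.5 in dilute solution, 5–10 μM protein in 100 mM sodium phosphate buffer.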

[4] = cited from earlier work

B1: D30A (protein)
chain: ACTKNAIAQTGFNKDKYFNGDVWYVTDYLALEPDDVPKRYCAALAAGTASGKLKEALYHYDPKTQDTFYDVSELQVESLGKYTANFKKVDKNGNVKVAVTAGNYYTFTVMYADDSSALIHTCLHKGNKDLGDLYAVLNRNKDAAAGDKVKSAVSAATLEFSKFISTKENNCAYDNDSLKSLLTK
monomer or dimer on the size-exclusion column ([1]; pH 5.0): monomers

B2: Hm complex: NP4 with histamine bound to the heme iron (protein)
chain: ACTKNAIAQTGFNKDKYFNGDVWYVTDYLDLEPDDVPKRYCAALAAGTASGKLKEALYHYDPKTQDTFYDVSELQVESLGKYTANFKKVDKNGNVKVAVTAGNYYTFTVMYADDSSALIHTCLHKGNKDLGDLYAVLNRNKDAAAGDKVKSAVSAATLEFSKFISTKENNCAYDNDSLKSLLTK
monomer or dimer on the size-exclusion column ([1]; all pH values, including those below 6.0): monomer
monomer or dimer on the size-exclusion column ([1]; pH 5.0): monomer

B3: R39A (protein)
chain: ACTKNAIAQTGFNKDKYFNGDVWYVTDYLDLEPDDVPKAYCAALAAGTASGKLKEALYHYDPKTQDTFYDVSELQVESLGKYTANFKKVDKNGNVKVAVTAGNYYTFTVMYADDSSALIHTCLHKGNKDLGDLYAVLNRNKDAAAGDKVKSAVSAATLEFSKFISTKENNCAYDNDSLKSLLTK
monomer or dimer on the size-exclusion column ([1]; pH 5.0): dimers

B4: NP4-NO: NP4 with nitric oxide bound to the heme (protein)
chain: ACTKNAIAQTGFNKDKYFNGDVWYVTDYLDLEPDDVPKRYCAALAAGTASGKLKEALYHYDPKTQDTFYDVSELQVESLGKYTANFKKVDKNGNVKVAVTAGNYYTFTVMYADDSSALIHTCLHKGNKDLGDLYAVLNRNKDAAAGDKVKSAVSAATLEFSKFISTKENNCAYDNDSLKSLLTK
monomer or dimer on the size-exclusion column ([1]; pH 5.0): dimer
state of the dimer [2]: still highly dimerized

B5: K38A (protein)
chain: ACTKNAIAQTGFNKDKYFNGDVWYVTDYLDLEPDDVPARYCAALAAGTASGKLKEALYHYDPKTQDTFYDVSELQVESLGKYTANFKKVDKNGNVKVAVTAGNYYTFTVMYADDSSALIHTCLHKGNKDLGDLYAVLNRNKDAAAGDKVKSAVSAATLEFSKFISTKENNCAYDNDSLKSLLTK
monomer or dimer on the size-exclusion column ([1]; pH 5.0): dimers

B6: NP4-ImH: NP4 with imidazole bound (protein)
chain: ACTKNAIAQTGFNKDKYFNGDVWYVTDYLDLEPDDVPKRYCAALAAGTASGKLKEALYHYDPKTQDTFYDVSELQVESLGKYTANFKKVDKNGNVKVAVTAGNYYTFTVMYADDSSALIHTCLHKGNKDLGDLYAVLNRNKDAAAGDKVKSAVSAATLEFSKFISTKENNCAYDNDSLKSLLTK
monomer or dimer on the size-exclusion column ([1]; pH 5.0): dimers

B7: D30N (protein)
chain: ACTKNAIAQTGFNKDKYFNGDVWYVTDYLNLEPDDVPKRYCAALAAGTASGKLKEALYHYDPKTQDTFYDVSELQVESLGKYTANFKKVDKNGNVKVAVTAGNYYTFTVMYADDSSALIHTCLHKGNKDLGDLYAVLNRNKDAAAGDKVKSAVSAATLEFSKFISTKENNCAYDNDSLKSLLTK
monomer or dimer on the size-exclusion column ([1]; pH 5.0): monomers

B8: NP4 apoprotein: NP4 without heme (protein)
chain: ACTKNAIAQTGFNKDKYFNGDVWYVTDYLDLEPDDVPKRYCAALAAGTASGKLKEALYHYDPKTQDTFYDVSELQVESLGKYTANFKKVDKNGNVKVAVTAGNYYTFTVMYADDSSALIHTCLHKGNKDLGDLYAVLNRNKDAAAGDKVKSAVSAATLEFSKFISTKENNCAYDNDSLKSLLTK
monomer or dimer on the size-exclusion column ([1]; pH 5.0): monomeric

B9: K125A (protein)
chain: ACTKNAIAQTGFNKDKYFNGDVWYVTDYLDLEPDDVPKRYCAALAAGTASGKLKEALYHYDPKTQDTFYDVSELQVESLGKYTANFKKVDKNGNVKVAVTAGNYYTFTVMYADDSSALIHTCLHAGNKDLGDLYAVLNRNKDAAAGDKVKSAVSAATLEFSKFISTKENNCAYDNDSLKSLLTK
monomer or dimer on the size-exclusion column ([1]; pH 5.0): dimers

B10: K125E (protein)
chain: ACTKNAIAQTGFNKDKYFNGDVWYVTDYLDLEPDDVPKRYCAALAAGTASGKLKEALYHYDPKTQDTFYDVSELQVESLGKYTANFKKVDKNGNVKVAVTAGNYYTFTVMYADDSSALIHTCLHEGNKDLGDLYAVLNRNKDAAAGDKVKSAVSAATLEFSKFISTKENNCAYDNDSLKSLLTK
monomer or dimer on the size-exclusion column ([1]; pH 5.0): dimers

B11: (M0)NP1: recombinant NP1 retaining methionine M0 at the N-terminus (MKCTK...) (protein)
chain: MKCTKNALAQTGFNKDKYFNGDVWYVTDYLDLEPDDVPKRYCAALAAGTASGKLKEALYHYDPKTQDTFYDVSELQEESPGKYTANFKKVEKNGNVKVDVTSGNYYTFTVMYADDSSALIHTCLHKGNKDLGDLYAVLNRNKDTNAGDKVKGAVTAASLKFSDFISTKDNKCEYDNVSLKSLLTK
NO Kd (NO dissociation) ([3]; pH 5.0): 0.426 ± 0.005 s^–1
NO Kd (NO dissociation) ([3]; pH 7.5): 2.32 ± 0.07 s^–1
monomer or dimer on the size-exclusion column ([1]; pH 5.0): not a dimer
dimer formation [1]: do not form dimers
dimer formation ([1]; listed as recombinant NP1): not a dimer at any pH
NO Kd (NO dissociation) ([4]; column pH 7.5, measured at pH 8.0 rather than pH 7.5 (footnote a)): 2.2 ± 0.01 ^a s^–1
NO Kd (NO dissociation) ([4]; pH 5.0, ref 17): 0.20 ± 0.01 s^–1

B12: A1K: site-directed mutant of NP4, M0 present (N-terminus MKCTK...) (protein)
chain: MKCTKNAIAQTGFNKDKYFNGDVWYVTDYLDLEPDDVPKRYCAALAAGTASGKLKEALYHYDPKTQDTFYDVSELQVESLGKYTANFKKVDKNGNVKVAVTAGNYYTFTVMYADDSSALIHTCLHKGNKDLGDLYAVLNRNKDAAAGDKVKSAVSAATLEFSKFISTKENNCAYDNDSLKSLLTK
monomer or dimer on the size-exclusion column ([1]; pH 5.0): monomer

B13: NP1(K1A) (protein)
chain: ACTKNALAQTGFNKDKYFNGDVWYVTDYLDLEPDDVPKRYCAALAAGTASGKLKEALYHYDPKTQDTFYDVSELQEESPGKYTANFKKVEKNGNVKVDVTSGNYYTFTVMYADDSSALIHTCLHKGNKDLGDLYAVLNRNKDTNAGDKVKGAVTAASLKFSDFISTKDNKCEYDNVSLKSLLTK
monomer or dimer on the size-exclusion column ([1]; pH 5.0): broad peak that encompasses the retention times expected for a dimer and a monomer
monomer or dimer on the size-exclusion column ([1]; pH 5.0, NO added / bound): form dimers; also recorded: two peaks, the first of which is the dimer

B14: (M0)NP1sym: (M0)NP1 containing the symmetrical heme, 2,4-dimethyldeuterohemin (protein, UniProt Q26239 24-207, looked up)
Nitrophorin-1: KCTKNALAQTGFNKDKYFNGDVWYVTDYLDLEPDDVPKRYCAALAAGTASGKLKEALYHYDPKTQDTFYDVSELQEESPGKYTANFKKVEKNGNVKVDVTSGNYYTFTVMYADDSSALIHTCLHKGNKDLGDLYAVLNRNKDTNAGDKVKGAVTAASLKFSDFISTKDNKCEYDNVSLKSLLTK
modifications: Met0; 2,4-dimethyldeuterohemin heme
NO Kd (NO dissociation) ([3]; pH 5.0): 0.218 ± 0.004 s^–1
NO Kd (NO dissociation) ([3]; pH 7.5): 2.66 ± 0.27 s^–1

B15: Nat. N-term NP1 ^c: native N-terminal NP1 (N-terminus KC...) (protein, UniProt Q26239 24-207, looked up)
Nitrophorin-1: KCTKNALAQTGFNKDKYFNGDVWYVTDYLDLEPDDVPKRYCAALAAGTASGKLKEALYHYDPKTQDTFYDVSELQEESPGKYTANFKKVEKNGNVKVDVTSGNYYTFTVMYADDSSALIHTCLHKGNKDLGDLYAVLNRNKDTNAGDKVKGAVTAASLKFSDFISTKDNKCEYDNVSLKSLLTK
NO Kd (NO dissociation) ([3]; pH 5.0): 0.032 ± 0.011 s^–1
NO Kd (NO dissociation) ([3]; pH 7.5): 1.11 ± 0.04 s^–1

B16: native N-terminal NP1: NP1 expressed with a leader sequence, giving the native N-terminus KCTK... (protein)
chain: KCTKNALAQTGFNKDKYFNGDVWYVTDYLDLEPDDVPKRYCAALAAGTASGKLKEALYHYDPKTQDTFYDVSELQEESPGKYTANFKKVEKNGNVKVDVTSGNYYTFTVMYADDSSALIHTCLHKGNKDLGDLYAVLNRNKDTNAGDKVKGAVTAASLKFSDFISTKDNKCEYDNVSLKSLLTK
modifications: left off: His6, C-terminal, kept
monomer or dimer on the size-exclusion column ([1]; pH 5.0, NO added / bound): form dimers
